We go through six compounds from ChEMBL document CHEMBL1146679, “Synthesis and biological evaluation of pyrrolo[2,1-c][1,4]benzodiazepine (PBD) C8 cyclic amine conjugates” (2004).

For assay [1], the system named is Nucleic Acid. The experiment in a line: In vitro induced thermal stabilization of duplex DNA melting after incubation with the compound (20 uM) at 37 C for 0 h. The assay is classed as functional. The following applies: Bos taurus. An outline of the steps:
(§1)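 Duplex calf thymus DNA (100 µM in DNAp) mixed with ligand (20 µM), 5:1 molar ratio, in 10 mM NaH2PO4/Na2HPO4 + 1 mM Na2EDTA, pH 7.00 ± 0.01; held at 37 °C for 0, 4 or 18 h before thermal melting; ΔTm relative to DNA alone, ±0.1 °C, at least 3 determinations.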

Assay [2] concerns A2780. The experiment in a line: Concentration required to inhibit A2780cisR cell growth when compared with control after incubation for 96 h at 37 C. The assay is classed as functional, cell-based. The settings on record: Homo sapiens. An outline of the steps:
(§2)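 Human ovarian tumour lines (SKOV-3, A2780, A2780cisR, CH1, CH1cisR) exposed to agent for 96 h at 37 °C; growth compared with PBD-free controls; IC50 taken as concentration giving 50% growth inhibition.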

In assay [3] the test system is A2780. Kind of assay: Resistance factor was determined as IC50 cisplatin-resistant/parent for human A2780 ovarian cell line. The assay is classed as functional. Put shortly:
(§3)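 Resistance factor computed as IC50 in cisplatin-resistant line divided by IC50 in parent line, for the A2780/A2780cisR and CH1/CH1cisR pairs, from 96 h, 37 °C growth-inhibition assays against PBD-free controls.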

Assay [4] relates to A2780. The experiment in a line: Concentration required to inhibit A2780 cell growth when compared with control after incubation for 96 hr at 37 C. The class given is functional, cell-based. The following applies: Homo sapiens. An outline of the steps:
as §2

For assay [5], the system named is CH1. The experiment in a line: Concentration required to inhibit CH1cisR tumor cell growth when compared with control after incubation for 96 hr at 37 C. The class given is functional, cell-based. The settings on record: Homo sapiens. Put shortly:
as §2

Assay [6] concerns CH1. The experiment in a line: Resistance factor was determined as IC50 cisplatin-resistant/parent for human CH1cisR tumor ovarian cell line. The assay is classed as functional. An outline of the steps: as §3
The test system of assay [7] is Nucleic Acid. The experiment in a line: In vitro induced thermal stabilization of duplex DNA melting after incubation with the compound (20 uM) at 37 C for 4 h. The assay is classed as functional. The following applies: Bos taurus. Put shortly: as §1
The test system of a further assay is SK-OV-3. Kind of assay: Concentration required to inhibit SKOV-3 cell growth when compared with control after incubation for 96 hr at 37 C. The assay is classed as functional, cell-based. The settings on record: Homo sapiens. Put shortly:
as §2

The test system of assay [8] is Nucleic Acid. The experiment in a line: In vitro induced thermal stabilization of duplex DNA melting after incubation with the compound (20 uM) at 37 C for 18 h. The following applies: Bos taurus. The assay is classed as functional. Put shortly:
as §1

The test system of assay [9] is CH1. The experiment in a line: Concentration required to inhibit CH1 tumor cell growth when compared with control after incubation for 96 hr at 37 C. The settings on record: Homo sapiens. The class given is functional, cell-based. An outline of the steps: as §2
In assay [10] the test system is Nucleic Acid. The experiment in a line: gIn vitro induced thermal stabilization of duplex DNA melting after incubation with the compound (20 uM) at 37 C for 0 h. The class given is functional. The following applies: Bos taurus. Put shortly:
as §1

Assay [11] can be described thus: Activity in NCI standard hollow fibre assay after subcutaneous administration. The assay is classed as functional.
Assay [12] can be described thus: Total activity in NCI standard hollow fibre assay. The assay is classed as functional.
Assay [13] can be described thus: Activity in NCI standard hollow fibre assay after intraperitoneal administration. The class given is functional.

For `COc1cc2c(cc1OCc1ccccc1)N=C[C@@H]1CCCN1C2=O`, the results for the ΔTm in the assay with Nucleic Acid [1], with Nucleic Acid [7] and in the assay with Nucleic Acid [8] were 0.2 °C, 0.4 °C and 0.4 °C, respectively. The Concentration in the assay on A2780 [2] turned out to be 0.48 µM; with A2780 [4], 0.17 µM; in the assay with CH1 [5], 0.145 µM; with SK-OV-3, 0.46 µM; in the assay with CH1 [9] it was 0.145 µM. The results for the RF with A2780 [3] and with CH1 [6] were 2.8 and 1, respectively.

For the compound `COc1cc2c(cc1OCCC(=O)N1CCc3ccccc31)N=C[C@@H]1CCCN1C2=O`, the ΔTm in the assay on Nucleic Acid [1] is 0.7 °C; with Nucleic Acid [7], 1 °C; in the assay with Nucleic Acid [8], 1.2 °C. Further, the Concentration is 4.9 µM in the assay with A2780 [2]; 1.55 µM in the assay with A2780 [4]; 3 µM with CH1 [5]; 5.8 µM in the assay with SK-OV-3; 1.5 µM in the assay on CH1 [9]. Besides, the RF in the assay on A2780 [3] is given as 3.2; in the assay with CH1 [6], 2.

Take `COc1cc2c(cc1OCCC(=O)N1CCCC1)N=C[C@@H]1CCCN1C2=O`: the Concentration in the assay with A2780 [2] worked out at 4.3 µM; with A2780 [4] it was 1.5 µM; with CH1 [5], 1.85 µM; in the assay on SK-OV-3, 5.4 µM; with CH1 [9], 1.4 µM. Further, the ΔTm worked out at 0.5 °C with Nucleic Acid [10], 0.9 °C in the assay with Nucleic Acid [7] and 1.2 °C in the assay on Nucleic Acid [8]. The RF is 2.9 with A2780 [3] and 1.3 with CH1 [6].

As to `COc1cc2c(cc1OCCC(=O)N1Cc3ccccc3C1)N=C[C@@H]1CCCN1C2=O`, the values for the thermal shift (ΔTm) in the assay with Nucleic Acid [1], in the assay on Nucleic Acid [7] and in the assay with Nucleic Acid [8] were 1 °C, 1.1 °C and 1.3 °C, respectively. Further, the Concentration was 0.94 µM with A2780 [2]; 0.23 µM in the assay with A2780 [4]; 0.42 µM with CH1 [5]; 1.45 µM in the assay with SK-OV-3; 0.24 µM in the assay on CH1 [9]. The results for the RF with A2780 [3] and in the assay on CH1 [6] were 4 and 2, respectively. In addition, the results for the Score in [11], in assay [12] and in [13] were 2, 40 and 40, respectively.

On to `COc1cc2c(cc1OC)C(=O)N1CCC[C@H]1C=N2`, for which the ΔTm amounted to 0.2 °C in the assay on Nucleic Acid [1], 0.4 °C with Nucleic Acid [7] and 0.6 °C in the assay with Nucleic Acid [8]. Besides, the Concentration in the assay on A2780 [2] was found to be 0.155 µM; in the assay with A2780 [4], 0.064 µM; in the assay on CH1 [5], 0.11 µM; with SK-OV-3 it was 1.7 µM; in the assay on CH1 [9], 0.082 µM. Further, the figures for the RF in the assay with A2780 [3] and in the assay on CH1 [6] were 2.4 and 1.3, respectively.

Take `COc1cc2c(cc1OCCC(=O)N1CCCCC1)N=C[C@@H]1CCCN1C2=O`: the ΔTm was found to be 0.8 °C in the assay with Nucleic Acid [1], 0.9 °C in the assay with Nucleic Acid [7] and 1.2 °C with Nucleic Acid [8]. For the same compound, the Concentration was determined as 14.5 µM in the assay with A2780 [2]; 3.2 µM in the assay on A2780 [4]; 7.9 µM in the assay with CH1 [5]; 23.5 µM with SK-OV-3; 4.9 µM in the assay with CH1 [9]. Moreover, the RF with A2780 [3] is on record as 4.5; with CH1 [6], 1.6.
